In the library only some 9.4% were active in any assay of this set; here they are far more common.
SKKanGAS inh: SKKanGAS growth inhibition; S. pyogenes SKKanGAS, kanamycin growth, BacTiter-Glo, 6 h; inhibition, % at 7.5 µM; hit rate 1.3% among 300,000; AID 1662;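 active means mean replicate score, as percent of positive control median, at least 50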;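 further: strain carries kanamycin resistance gene driven by streptokinase promoter and grows in 40 µg/ml kanamycin; loss of luminescence reflects streptokinase promoter inhibition or plain growth inhibition; 0% = median of DMSO wells and 100% = positive control at its reference dose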
Beta apoptosis: blocks beta cell apoptosis. INS-1E cytokine-induced death, ATP luminescence, 48 h; percent of positive-control rescue, neutral wells zero. protection from apoptosis, % (concentration not given with the values). hit rate 0.8% among 300,000. AID 435005;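 active means Every replicate reaches about 75%, or at least half do and their mean reaches it too, limit read from the data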;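 further: 0% = cytokine-treated negative control wells and 100% = positive control rescue; higher means more ATP so stronger rescue from cytokine killing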
Lmaj promast: inhibitors of Leishmania major promastigote growth | inhibition, % at 10 µM | Leishmania major promastigotes, resazurin fluorescence viability | hit rate 9% among 200,000; in the data active means inhibition above about 50%;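 further: promastigotes grown with compound for 44 hours at 28 °C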
Mdm2-MdmX inh: disrupts the human Mdm2-MdmX interaction; O15151+Q00987; SaOS-2 split-luciferase Mdm2/MdmX complementation, luminescence; inhibition, % at 8 µM; AID 485346; hit rate 3% among 330,000;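 active means inhibition of at least 50% at 8 µM in the primary screen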
CSC inhib: cancer stem cell inhibition; cancer stem cell-like cells viability, luminescence; inhibition, % at 7.5 µM; hit rate 1.1% among 300,000; AID 2717; in the data active means inhibition above about 75%; tested in HMLE shEcad cells
T cruzi repl: T. cruzi replication inhibition; T. cruzi beta-gal in NIH3T3, luminescence, 90 h; inhibition, % (test concentration not listed); AID 1885; hit rate 1.4% among 300,000;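 active means mean inhibition across valid replicates above about 55%, limit read from the data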;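 further: signal also drops with host cell toxicity which is not excluded here; 0% = plate median of DMSO wells and 100% = zero luminescence signal; higher percent means less beta-gal luminescence so fewer parasites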
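compound dosing = single 50 nL compound addition per well in DMSO | material = NIH/3T3 host cells with β-galactosidase reporter T. cruzi | input = 5,000 host fibroblasts per well | timing = ≥90 h infection period, 3 h prior cell attachment | read-out basis = percent inhibition of parasite-derived β-gal signal | detection = GalScreen β-gal luminescence, detergent lysis, 60 min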
* = called active by the depositor; nt = no result given.

SMILES | SKKanGAS inh | Beta apoptosis | Lmaj promast | Mdm2-MdmX inh | CSC inhib | T cruzi repl
CCCCOCCCNc1ncnc2c1[nH]c1ccccc12 | 1 | 114* | 80* | 25 | 26 | 24
CCOc1ccc2nc(N/C(N)=N/C(=S)Nc3ccc(OC)cc3)nc(C)c2c1 | 5 | 4 | 72* | 28 | nt | 30
O=C(NCC1CCCO1)c1ccc(Br)s1 (stereo not given) | 2 | -4 | nt | 10 | -1 | -1
Cc1ccc(-c2cc(C(=O)N/N=C/c3c[nH]c4ccccc34)[nH]n2)cc1 | 17 | nt | 28 | nt | nt | -48
COc1ccc(Cl)cc1C(=O)NNC(=S)NC1CCCCC1 | 2 | 17 | nt | 12 | -9 | 4
Cc1ccc(S(=O)(=O)NCC(=O)OCC(=O)NCc2cccs2)cc1 | -1 | -3 | nt | 2 | -7 | -12
CCn1c(N2CCN(S(=O)(=O)c3ccc(F)cc3)CC2)nc2ccccc21 | -4 | 17 | 41 | 11 | 80* | 32
CCC(c1nnnn1CS(=O)(=O)c1ccc(C)cc1)N1CCN(c2nc3ccccc3s2)CC1 (stereo not given) | 5 | 25 | 98* | 36 | 4 | 75*
CCOC(=O)N1CCN(CC(O)COC2CC(C)CC(C)(C)C2)CC1 (stereo not given) | 0 | -5 | 93* | 13 | -13 | -17
O=C(O)CC(Cc1ccccc1)c1ccc2c(c1)OCO2 (stereo not given) | -6 | 1 | -5 | 7 | 12 | -6
COC(=O)[C@@]1(Cc2ccc(F)cc2)[C@H]2c3cc(C(=O)N4CCCC4)n(CCc4ccccn4)c3C[C@H]2CN1C(=O)c1ccccc1 | nt | 4 | 99* | -37 | -26 | nt
COc1ccc(-c2cc3c(=O)n(CC(=O)Nc4cccc(Cl)c4)ncn3n2)cc1 | -3 | 3 | nt | 0 | 6 | 8
N/C(=N\OC(=O)CCCc1ccccc1)c1ccccc1Cl | 12 | nt | nt | 12 | 6 | 14
CC(C)Oc1ccc(CNCCC2(C(C)C)CCOC(C)(C)C2)cc1 (stereo not given) | 3 | 1 | 95* | 18 | 10 | 68*
CC(=O)Nc1ccc(NC2=CC(=O)c3ccccc3C2=O)cc1 | 2 | 18 | nt | -19 | 17 | 5
COC(=O)c1ccccc1S(=O)(=O)NNC(=O)C12CC3CC(CC(C3)C1)C2 | nt | -2 | nt | -7 | -12 | nt
Cc1c(-c2cccc(NC(=O)c3ccco3)c2)nc2ncccn12 | -1 | 3 | 100* | 20 | -1 | 65*
O=C(CN1C(=O)C(=O)N(C2CCCC2)C1=O)Nc1ccc(F)cc1F | nt | nt | nt | 18 | nt | nt
Cc1c(NC(=O)CSC2=C(C#N)C(c3ccccc3F)CC(=O)N2)c(=O)n(-c2ccccc2)n1C (stereo not given) | 96* | -3 | 0 | 0 | -7 | -16
COc1cc(CN2CCN(c3cccc(Cl)c3)CC2)cc(OC)c1OC | 6 | 2 | 88* | 43 | 93* | -17
Cc1cc(C(=O)C(C)Sc2cccc[n+]2[O-])c(C)n1-c1ccc(Cl)cc1 (stereo not given) | -7 | 7 | 97* | -36 | -5 | -4
N#Cc1ccccc1OCC(=O)NCc1ccccc1CN1CCCC1 | nt | 6 | nt | -9 | nt | nt
O=C(CC1C(=O)NCCN1Cc1ccc(-c2ccccc2)cc1)NCc1ccccc1 (stereo not given) | -17 | -3 | -1 | 15 | 5 | 6
O=C1CN(C(=O)c2ccco2)C(c2ccccc2)c2cc(Cl)ccc2N1 (stereo not given) | 6 | 8 | 17 | 8 | -4 | -2
N=c1c2c(n(Cc3ccc(Cl)cc3)c3c1CCC3)CCC2 | 9 | 52 | 99* | 45 | nt | 79*
Cc1cn2c(nc(=O)c3cccnc32)s1 | 2 | -1 | 1 | 20 | 12 | -5
COC(C[C@H]1O[C@H]1[C@@H](O)[C@@H](C)OCc1ccccc1)OC | 1 | nt | nt | 26 | nt | -18
N#CC1=C(N)Oc2ccc3ccccc3c2C1c1cccnc1 (stereo not given) | -1 | nt | 88* | nt | nt | 3
O=[N+]([O-])c1nn(-c2ccc(Cl)cc2)n(O)c1=NCc1ccncc1 | 0 | 15 | 75* | 2 | 4 | 32

Compound activity deposited in PubChem by several laboratories.
